# High-throughput results from PubChem.
# MrgX1 antag = blocks BAM8-22 activation of human MrgX1 receptor. MRGX1-HEK293 calcium flux, Fluo-4, BAM8-22 antagonism; stronger effect = lower value. B-score at 10 µM. Q96LB2. hit rate 1.3% among 310,000;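 active means calcium-response B-score plate-corrected more than 3 library SD below zero, starting fluorescence within 5 deviations, no agonist response on first addition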;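 further: peak minus trough fluorescence over baseline after final BAM8-22 challenge near maximal dose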
# Target sequence (Q96LB2 whole entry, looked up): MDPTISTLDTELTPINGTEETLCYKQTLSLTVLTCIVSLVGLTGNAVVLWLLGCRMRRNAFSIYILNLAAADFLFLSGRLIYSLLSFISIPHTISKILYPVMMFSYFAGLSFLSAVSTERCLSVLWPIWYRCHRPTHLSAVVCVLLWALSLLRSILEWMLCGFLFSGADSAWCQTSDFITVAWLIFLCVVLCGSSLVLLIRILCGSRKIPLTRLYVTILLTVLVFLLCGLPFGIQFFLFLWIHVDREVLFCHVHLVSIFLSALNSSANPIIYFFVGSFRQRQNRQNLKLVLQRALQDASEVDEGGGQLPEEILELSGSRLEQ
# RGS4 act = potentiators or activators of RGS4; B-score at 10 µM; hit rate 0.92% among 310,000; HEK293 M3R/inducible RGS4, carbachol calcium flux Fluo4; stronger effect = lower value; AID 463111;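 active means B-score of the integrated calcium signal more than 4 SD below the library mean, with starting fluorescence not abnormally high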;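 further: negative B-score means reduced calcium response which marks RGS4 activation or potentiation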
#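 test system = M3R-expressing HEK293 line, RGS4 induced by doxycycline | probe or stimulus = carbachol at ECmax as muscarinic agonist stimulus | timing = dye loading 30 min 37 °C, buffer rest 30 min RT | signal = calcium dye Fluo4 fluorescence | evaluation = B score from integrated fluorescence ratio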
# MrgX1 ag = activates human MrgX1 receptor signaling | Q96LB2 | MrgX1-HEK293 cells, Fluo-4 calcium fluorescence, agonist mode; stronger effect = higher value | B-score at 10 µM | hit rate 0.44% among 310,000;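 active means calcium response B-score plate-corrected fluorescence ratio at least 3 library SD, with starting fluorescence B-score inside 5 SD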
#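 times = overnight plating, then 30 min 37 °C plus 30 min room-temperature dye loading | assay system = stable human MrgX1 HEK293 cell line | input = fifteen thousand cells per well | signal = kinetic calcium dye fluorescence, Fluo-4 NW | dosing = compound delivered in addition one of three | read-out = B-scored fluorescence response ratio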
# MrgX1 allo act = allosterically activates human MrgX1 receptor signaling. AID 588675. B-score at 10 µM. MrgX1-HEK293, Fluo-4 calcium flux, FDSS; stronger effect = higher value. Q96LB2. hit rate 0.63% among 310,000;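 active means plate-corrected calcium response at least 3 library SD above typical, normal starting fluorescence, not activating the receptor alone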;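 further: compound read alongside a low EC10 to EC30 dose of BAM8-22 agonist; peak minus trough fluorescence over baseline measured at the second addition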
# RGS4 block = human RGS4 inhibition; P49798; HEK293 M3R/RGS4 inducible, Fluo-4 calcium flux; stronger effect = higher value; triggered by carbachol at its EC20; B-score at 10 µM; hit rate 0.45% among 310,000;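 active means B-score, a plate-corrected calcium signal, over three deviations above library mean, with baseline fluorescence within five deviations of library mean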;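 further: RGS4 expression induced by doxycycline in cells with stable M3 receptor; B-score is computed from the integrated fluorescence ratio over baseline after carbachol; higher B-score means a larger calcium signal and so more RGS4 inhibition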
# Target sequence (P49798 whole entry, looked up): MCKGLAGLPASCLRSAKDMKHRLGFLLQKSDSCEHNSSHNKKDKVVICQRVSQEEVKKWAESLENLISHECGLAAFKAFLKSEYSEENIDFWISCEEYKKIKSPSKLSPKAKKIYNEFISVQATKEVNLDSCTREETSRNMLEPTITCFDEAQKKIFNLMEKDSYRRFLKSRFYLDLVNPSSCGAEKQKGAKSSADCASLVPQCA
# The depositor's hits bear a star; i = inactive; · = no result shown. Hits are enriched below; roughly 3.5% of the tested compounds scored in any of these assays.
SMILES,MrgX1 antag,RGS4 act,MrgX1 ag,MrgX1 allo act,RGS4 block
CC(C)NS(=O)(=O)c1ccc(OCC(=O)N2CCc3ccccc3C2)cc1,i,i,i,i,i
Cc1cc2c(=O)oc(-c3ccccc3Br)nc2s1,·,i,·,·,i
O=C(N/N=C/c1ccc([N+](=O)[O-])s1)c1ccccc1Br,-5.31*,i,i,i,i
O=C(/C=C/c1ccco1)OCC1CCCN2CCCCC12 (stereo not drawn),i,-6.96*,i,i,i
CC1(C)CC(=O)c2sc(NS(=O)(=O)c3ccc([N+](=O)[O-])cc3)nc2C1,i,i,i,8.02*,i
COc1cc(/C=C2\C(=O)NN(c3ccccc3)C2=O)cc([N+](=O)[O-])c1O,i,i,i,i,i
Cc1cc(C)cc(N=Cc2[nH]c3ccc(Br)c(Cl)c3c2O)c1,i,i,39.4*,i,i
O=C1c2ccccc2C(=O)c2c1ccc(C(=O)N1CCCCC1)c2NCCO,i,i,i,7*,i
CC1(C)CC(=O)C(C(c2ccco2)C2C(=O)CC(C)(C)CC2=O)C(=O)C1,-6.82*,i,i,i,i
COc1cc(N=c2ssnc2Cl)c(OC)cc1Cl,i,i,40.2*,i,i
Cc1cc(C2=NNC(=NCCc3ccccc3)SC2)c(C)n1CC1CCCO1 (stereo not drawn),i,i,45.1*,i,i
CC(=O)CCc1ccc(OCCCCN2CCC(Cc3ccccc3)CC2)cc1,i,-7.15*,i,i,i
CC1CCN(CC(=O)Nc2ccc(S(=O)(=O)N3CCCCC3)cc2)CC1,i,i,i,i,i
Cc1ccc(C(=O)N(Cc2ccccc2)C(C)(C)C)cc1C,i,i,i,i,i
Cc1cc(C)n(CCC(=O)N2CCCC(Nc3ccc(F)cc3)C2)n1 (stereo not drawn),i,i,i,i,i
CCCc1nnc(NC(=O)CSc2nnc(-c3ccco3)n2C)s1,i,i,i,i,i
Cc1nn(C(C)C(=O)NC(C)CCc2ccccc2)c(=O)c2cc3occc3n12 (stereo not drawn),-7.6*,i,i,i,i
CCCCC(=O)Nc1ccc(C(=O)NNC(=S)NC(=O)c2ccccc2[N+](=O)[O-])cc1,i,i,i,i,i
CCCC(C(=O)NCc1ccco1)N(C(=O)CNS(=O)(=O)c1ccc(Cl)cc1)C1CCCC1 (stereo not drawn),-6.74*,i,i,i,i
COC(=O)c1ccc(NC(=O)CCN2C(=O)CSC2=O)cc1,i,i,i,i,i
Cc1cc(NC(=O)C(C)SCC(=O)Nc2nnc(CC(C)C)s2)no1 (stereo not drawn),i,i,i,i,i
Cc1ccc(NC(=O)CN2c3cccc4cccc(c34)S2(=O)=O)cc1S(=O)(=O)N1CCOCC1,i,i,i,i,i
CCOC(=O)c1c(-c2ccc(C)cc2)csc1NC(=O)C1CC=CCC1C(=O)O (stereo not drawn),i,i,i,i,i
Cc1nn(-c2ccc(Cl)cc2)c(=O)c2ccccc12,i,i,i,i,i
N=C(N)SCc1cn(-c2ccccc2)nc1-c1ccc(Br)cc1,·,-7.51*,·,·,i
SMILES,MrgX1 antag,RGS4 act,MrgX1 ag,MrgX1 allo act,RGS4 block
COc1ccc2nc(C)cc(N/N=C/c3cccc(OC)c3O)c2c1,i,-10.6*,i,i,i
CCCc1cc(=O)oc2cc(OCC(=O)N3CCN(C(=O)C4COc5ccccc5O4)CC3)ccc12 (stereo not drawn),i,i,i,i,i
COc1ccc(CC(=O)N/N=C/c2cccnc2)cc1OC,i,i,i,i,i
COc1cc(/C=C(\C#N)C(=O)Nc2cccc(C(=O)O)c2)ccc1OCc1ccc(F)cc1,i,i,i,i,i
Cc1cccc(C(=O)OCC(=O)N2CCCC2=O)c1[N+](=O)[O-],i,i,i,i,i
COc1ccc(-n2c(SCC(=O)NCC3CCCO3)nc3c([nH]c4ccccc43)c2=O)cc1 (stereo not drawn),i,i,i,i,i
CN(C)c1ccc(C(CNS(=O)(=O)c2ccc([N+](=O)[O-])cc2)N2CCCC2)cc1 (stereo not drawn),i,i,i,i,i
CN(C)NC(=S)NC1CCS(=O)(=O)C1 (stereo not drawn),i,i,i,i,i
Cc1ccc(N(Cc2cc3ccccc3[nH]c2=O)C(=O)c2ccco2)c(C)c1,i,i,i,i,i
COc1ccc(CCNC(=O)c2cc3c(=O)n4ccccc4nc3n(C3CCCCC3)c2=N)cc1,i,-7.13*,i,i,i
Cc1onc(-c2c(F)cccc2Cl)c1C(=O)NC(=S)Nc1c(C)n(C)n(-c2ccccc2)c1=O,i,-9.88*,i,i,i
CCCN(C(=O)CSCc1ccccc1C)c1c(N)n(Cc2ccccc2)c(=O)[nH]c1=O,-7.19*,i,i,i,i
CC(NC(=O)/C=C/c1ccco1)c1nc2ccccc2n1Cc1ccccc1F (stereo not drawn),-5.31*,i,i,i,i
Cc1ccc(S(=O)(=O)NCC(=O)OCc2nnc(-c3ccccc3)o2)cc1,i,i,i,i,i
CC1CCN(CC(=O)Nc2ccc(N3CCCCCC3)cc2)CC1,i,-6.99*,i,i,i
Cn1nc(C(=O)N2CCN(C(c3ccccc3)c3ccccc3)CC2)c2ccccc2c1=O,i,i,i,i,i
O=C(NN1C(=O)C2C(c3ccccc3)C=CC(c3ccccc3)C2C1=O)c1cccc(Br)c1 (stereo not drawn),i,-10.1*,i,i,i
Cn1cccc1/C=N\NC(=O)C1COc2ccc(C(C)(C)C)cc2O1 (stereo not drawn),i,i,i,8.09*,i
O=c1[nH]cnc2c1ncn2[C@@H]1O[C@H](CO)[C@@H](O)[C@H]1O,i,i,i,i,i
COc1ccc(C(=O)NC(=S)Nc2ccccc2F)cc1,i,i,i,i,i
CC(C)C(O)(C#CCN1CCCC1)c1ccccc1 (stereo not drawn),i,-7.45*,i,i,i
COc1ccc(CN=Cc2[nH]c3ccc(Br)c(Cl)c3c2O)cc1,i,i,36.8*,i,i
O=C(N/N=C/c1ccccn1)c1cccc(S(=O)(=O)Nc2ccccc2Cl)c1,i,i,i,16.5*,i
